IMP-1 inh = IMP-1 metallo-beta-lactamase inhibitors, primary screen, biochemical, epi-absorbance readout, Pseudomonas aeruginosa enzyme; purified IMP-1, nitrocefin hydrolysis, epi-absorbance fluorescence; inhibition, % at 5.6 µM; 0.45% of 290,000 active;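 active = inhibition above the mean plus 3 SD of all compounds in the same screening run, cut at about 4.5% in these data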;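 also: 0% = IMP-1 with DMSO and 100% = DMSO wells lacking enzyme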
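Assay system: purified recombinant IMP-1 beta-lactamase. Input: IMP-1 0.2 nM before substrate addition. Buffer or medium: Zinc- and detergent-supplemented HEPES buffer, pH 7.1. Schedule: 25 °C, 15 min preincubation, 25 min reaction. Signal: Epi-absorbance fluorescence, 480 nm excitation, 530 nm emission. Evaluation: percent inhibition from optical density relative to buffer-blank wells.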
Mot1-301 SUMO = yeast Mot1-301 growth rescue at high temperature, primary screen, SUMOylation pathway inhibitor project, S. cerevisiae, ATP luminescence, 38.5C. S. cerevisiae Mot1-301 growth rescue; percent above DMSO median, 100 means doubled. growth rescue, % at 18.8 µM. 1% of 320,000 active. AID 2716, 2010;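 active = every valid replicate shows activation above 250% relative to neutral control wells; inactive = the rest, any valid replicate at or below 250%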;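 also: OY570 slx delta 5 strain wells were the positive control but not used for scaling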
NALP1 inh = NALP1 inflammasome inhibitors in reconstituted yeast, colorimetric, S. cerevisiae, triplicate retest | S. cerevisiae NALP1/ASC/caspase-1 growth, X-gal OD620, 72 h | AID 2071, 2009 | 0.61% of 280,000 active | inhibition, % at 10 µM; in the data active = inhibition mostly above about 24%, no sharp cut-off; inactive = mostly below about 32%
VIM-2 inhibitor = VIM-2 metallo-beta-lactamase inhibitors, primary screen, biochemical, epi-absorbance readout, Pseudomonas aeruginosa enzyme | purified VIM-2, nitrocefin hydrolysis, epi-absorbance fluorescence | inhibition, % at 5.6 µM | 0.89% of 290,000 active | AID 1527, 2009;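 active = inhibition above the mean of all tested compounds plus 3 SD, cutoff set per screening run, cut at about 7.5% in these data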;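 also: red hydrolysis product quenches plate fluorescence so inhibitors raise well fluorescence; 0% = enzyme with DMSO and 100% = DMSO without enzyme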
PolyA inhibitor = polyadenylation inhibitors in yeast reporter cells, primary screen, luminescence, S. cerevisiae | S. cerevisiae SKY197-pL101 polyadenylation reporter, beta-gal luminescence; efflux-impaired pdr1/pdr3 knockout yeast; score 100 = 6 SD above DMSO | activity score, % at 12 µM | 0.02% of 300,000 active;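 active = lowest replicate activity score at least 50, where 100 means six control SD above control mean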;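 also: yeast exposed to compound for 9 h at 30 °C; higher score means more reporter readthrough which indicates perturbed polyadenylation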
NALP3 yeast inh = NALP3 inflammasome inhibitors in reconstituted yeast, primary screen, luminescence, uHTS | Yeast reconstituted NLRP3/ASC/caspase-1, beta-gal luminescence, 24 h | inhibition, % at 10 µM | 0.39% of 330,000 active | AID 2825, 2010;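 active = inhibition of 50% or more; inactive = inhibition below 50%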;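 also: plate controls were induced DMSO wells for no effect and uninduced yeast grown without galactose for full effect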
NALP3 confirm = NALP3 inhibitors retested in yeast, confirmation, luminescence, single concentration; 81% of 1,300 active; shares compounds with NALP3 yeast inh; inhibition, % at 10 µM; yeast expressing human NALP3; AID 435006, 2010; in the data active = inhibition above about 48%
Casp1-ASC yeast = CASP1-PYCARD signaling inhibition in yeast, confirmatory test, counterassay for NLRP3 inhibitor program, one-dose; shares compounds with NALP3 yeast inh; yeast expressing Caspase-1-ASC, luminescence counter screen; inhibition, % at 10 µM; 66% of 1,000 active; AID 488784, 2010
NALP3 retest = NALP3 inhibitors in yeast, repeat test, confirmation, luminescence, single concentration, retest | shares compounds with NALP3 yeast inh | yeast expressing human NALP3, luminescence read-out | inhibition, % at 10 µM | 53% of 1,000 active | AID 488794, 2010
* = called active by the depositor; ? = inconclusive; nt = no result shown. Compounds with a hit are over-represented: about 2.9% of the library has one in this group of screens. Rule as the data show it, unless noted: active = inhibition above about 50%; inactive = the rest.

SMILES	IMP-1 inh	Mot1-301 SUMO	NALP1 inh	VIM-2 inhibitor	PolyA inhibitor	NALP3 yeast inh	NALP3 confirm	Casp1-ASC yeast	NALP3 retest
COC(=O)c1ccccc1NC1=C/C(=N\S(=O)(=O)c2ccc(C(=O)O)cc2)c2ccccc2C1=O	2	-17	34	5	-21	51*	64*	84*	77*
O=C(CSc1nnc(-c2cccs2)n1CC1CCCO1)N1CCCC1 (stereo unspecified)	-2	57	-8	-2	8	13	nt	nt	nt
O=C(COC(=O)C1CC1)Nc1ccc(Cl)cc1Cl	nt	6	nt	nt	nt	2	nt	nt	nt
Cc1ccc(Nc2cc(C)nc(-c3ccccc3O)n2)cc1	-6	12	-2	-8	-4	9	nt	nt	nt
CC(Oc1ccc2c(-c3ccccc3)cc(=O)oc2c1)C(=O)NCCN1CCOCC1 (stereo unspecified)	-3	5	6	0	1	5	nt	nt	nt
O=Nc1c(-c2c(O)[nH]c3cc(Br)ccc23)[nH]c2ccccc12	-10	72	18	-3	-7	67*	71*	56*	64*
O=C(Nc1ccc(F)cc1)C1CCCN(S(=O)(=O)c2ccc3[nH]c(=O)ccc3c2)C1 (stereo unspecified)	-4	315	16	-1	-5	12	nt	nt	nt
Cc1csc(=Nc2cccnc2)n1CC1CCCCC1	-3	-11	-4	-2	17	-107	-3	nt	nt
COC(=O)c1cc2c(=O)c3ccccc3oc2nc1C	-4	-5	3	6	-30	nt	nt	nt	nt
Cc1cc(C)cc(NC(=O)N2CCc3ccccc3C2)c1	1	-23	21	2	-6	53*	64*	42	28
Oc1c(N=Nc2ccccc2)sc2ccccc12	-3	-35	-2	1	22	51*	71*	nt	nt
O=S(=O)(c1ccsc1)N1CC=C(c2ccccc2)CC1	-3	-12	9	0	4	58*	61*	48	29
Cn1c(=O)c(C(=O)NNC(=O)c2ccc(Br)cc2)c(O)c2ccccc21	-4	75	2	-4	32	60*	78*	nt	nt
Cc1nc2sc(-c3ccccc3)cc2c(=O)n1-n1cccc1	-6	287	-15	-1	-17	52*	71*	58*	44
Cc1ccc(Sc2cc(C)nc(-c3ccccn3)n2)cc1	-6	0	nt	6	-16	51*	43	65*	49
O=C(NCCCCc1ccccc1)c1ccc(Br)cc1	-3	-18	-8	-2	11	59*	61*	37	36
Cc1ccccc1C(=O)O/N=C/c1c(N2CCOCC2)n(C)c2ccccc12	-1	211	-3	-1	-24	66*	83*	92*	79*
O=C(CN1C(=O)NC2(CCCC2)C1=O)Nc1nc2ccccc2s1	nt	89	nt	nt	-19	24	nt	nt	nt
CC1(C)CC(=O)C2=C(C1)Oc1ncn(CCCO)c(=N)c1C2c1ccccc1 (stereo unspecified)	1	4	36	-2	15	14	nt	nt	nt
O=C(O)CCN1C(=O)C2CCCCC2C1=O (stereo unspecified)	-3	4	-1	-3	5	7	nt	nt	nt
CCOC(=O)COc1ccc2c(C#N)c3ccccn3c2c1	0	nt	5	1	-15	nt	nt	nt	nt
CC(Oc1ccc(F)cc1)C(=O)Nc1cc(C(F)(F)F)ccc1-n1cncn1 (stereo unspecified)	nt	7	nt	nt	-7	50	64*	42	38
Cc1cccn2c(=O)c3cc(C(=O)NCC4CCCO4)c(=N)n(CC4CCCO4)c3nc12 (stereo unspecified)	-2	-4	17	1	13	18	nt	nt	nt
COc1ccc(/C=C2\SC(c3ccc(C)cc3)=NC2=O)cc1OC	1	3	34	6	1	20	nt	nt	nt
COCCCNc1nc2cc(OC)c(OC)cc2c2nc(-c3ccccc3)nn12	0	239	25	2	?	3	nt	nt	nt
SMILES	IMP-1 inh	Mot1-301 SUMO	NALP1 inh	VIM-2 inhibitor	PolyA inhibitor	NALP3 yeast inh	NALP3 confirm	Casp1-ASC yeast	NALP3 retest
Cc1ccc(C(=O)NC(=S)NNC(=O)c2ccccc2O)cc1	-4	1	8	0	-1	53*	56*	35	17
O=C1Nc2ccccc2/C1=C/c1ccccc1F	0	5	18	0	-16	53*	53*	40	39
COc1ccc(N=C2S/C(=C\c3ccc(N4CCOCC4)o3)C(=O)N2CCc2c[nH]c3ccccc23)cc1	0	14	6	-5	7	57*	54*	nt	nt
CCOC(=O)N1CCN(C(=O)CSC2=NS(=O)(=O)c3ccccc3N2)CC1	nt	-7	nt	nt	-4	21	nt	nt	nt
Nc1c2c(=O)oc(-c3ccccc3)cc2nn1-c1ccccc1	-2	7	-4	-1	-15	51*	68*	54*	25
Cc1[nH]c2c(C)cccc2c(=O)c1CN1CCCCCC1	0	-31	1	0	-20	16	nt	nt	nt
CCOc1ccc(CSCCNC(=S)Nc2ccc(OC)cc2)cc1	-2	-8	8	-1	-39	68*	64*	50	35
CC(=O)N1N=C(c2ccc(C)c([N+](=O)[O-])c2)OC1(C)C	-4	54	15	-2	-19	53*	49*	75*	57*
O=C(Nc1ccc(F)cc1)C1(S(=O)(=O)c2ccc(Cl)cc2)CC1	-3	-15	18	-2	28	55*	75*	48	42
CC1CC1C(=O)Nc1ccc(-c2ccccc2)cc1 (stereo unspecified)	-3	-4	47	-2	-24	51*	64*	nt	nt
Cn1c(C(=O)NCCN2CCN(Cc3ccccc3)CC2)cc2c(=O)n(C)c3ccccc3c21	nt	-8	12	nt	-11	18	nt	nt	nt
COc1ccccc1C(=O)C1CCCN(C(=O)c2cccc(-n3cccn3)c2)C1 (stereo unspecified)	-3	nt	-1	-2	-14	1	nt	nt	nt
CN(C)c1ccc(C(=O)/C=C/c2ccccc2)cc1	-2	185	-2	-1	11	53*	72*	43	40
CC1CCN(S(=O)(=O)CCNC(=O)c2ccc(F)cc2)CC1	nt	-9	nt	nt	5	22	nt	nt	nt
Cn1c(O)c(C=Nc2ccc(Br)cc2)sc1=O	-1	-2	10	3	-8	21	nt	nt	nt

Screens (PubChem)
